Bioassay records from PubChem.
The entries come from a sample that favours hits as a whole.
hiPSC survival: increases survival of single human iPS cells; hiPSC single-cell survival, ATPlite luminescence; 100% = ROCK inhibitor wells, 0% = DMSO; survival enhancement, % at 20 µM; hit rate 0.044% among 360,000; in the data active means survival enhancement above about 18%;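 further: cells exposed to compounds for 16 hours before the ATP read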
Cardio protect: protects H9c2 cardiomyocytes from peroxide injury; H2O2 injury protection, ATPLite, 2 h; protection from H2O2 cell death, % at 20 µM; hit rate 0.63% among 360,000; AID 588492;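 active means compounds giving at least 50% protection of heart cells from peroxide-induced death in the single-dose screen, raw or plate-pattern-corrected value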
XBP1 UPR activ: activators of adaptive arm of unfolded protein response (XBP1); CHO-XBP1 luciferase reporter, IRE1-XBP1 UPR activation, luminescence; percent of tunicamycin response, DMSO as zero; activation, % at 20 µM; hit rate 0.33% among 330,000; AID 463104;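 active means versus positive control, 20 µM dose yields 30% or more activation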
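Material: CHO cell line with stable XBP1 luciferase reporter; buffer or medium: F12 medium containing 10% fetal bovine serum; compound: single point, 20 µM final compound, 1% DMSO; incubation: 6 h treatment, 37 °C; measured by: glow luminescence from Steady-Glo reagent; evaluation: activation, % of tunicamycin; control set: tunicamycin high, DMSO low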
CHOP UPR activ: apoptotic UPR (CHOP) activation; CHO-CHOP luciferase reporter, luminescence; percent of tunicamycin response over DMSO baseline; activation, % at 10 µM; hit rate 0.34% among 330,000;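 active means at 10 µM dose, activation of 40% or more, normalized to positive control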
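System: CHO CHOP reporter cells. Amount: 500 cells per well. Buffer or medium: F12 medium, 10% FBS. Compound dosing: one dose, 10 µM in 0.5% DMSO. Incubation: 6 h compound exposure at 37 °C after overnight seeding. Technique: Steady-Glo luciferase luminescence. Benchmarks: tunicamycin and DMSO controls.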
CHOP inhibitor: blocks CHOP induction under ER stress; CHO-K1 CHOP-promoter luciferase, tunicamycin-induced, 15-18 h; inhibition, % at 10 µM; hit rate 3.8% among 220,000;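 active means compounds that reduced the stress-induced luciferase reporter signal by more than about 70% of percent inhibition, limit read from the data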
CHOP UPR conf: confirmation of apoptotic unfolded protein response (CHOP) activators | shares compounds with CHOP UPR activ | CHO-CHOP cells, CHOP-luciferase reporter luminescence; percent of tunicamycin response, DMSO as zero | activation, % at 10 µM | hit rate 64% among 1,000; in the data active means activation above about 33%
Large screens that a line does not name were inactive (follow-up assays come after a bar, where shown).

O=Cc1ccc(O)c2ncccc12	CHOP UPR activ 86.3 | CHOP UPR conf 88.6
COc1ccc(/C=C/C(=O)Oc2ccc(C)cc2)cc1	CHOP UPR activ 42.7 (no result: CHOP inhibitor) | CHOP UPR conf 39.6
Cn1c2ccccc2c(=O)c2c(=O)n(-c3ccccc3)c(-c3ccc(C(C)(C)C)cc3)nc21	CHOP UPR activ 58.9 | CHOP UPR conf inactive
COc1cc(/C=C2\C(=O)ON=C2c2ccc(Cl)cc2)ccc1O	CHOP UPR activ 180.5 (no result: hiPSC survival, Cardio protect, CHOP inhibitor) | CHOP UPR conf 142.7
COC(=O)c1c(NC(=O)c2ccc([N+](=O)[O-])o2)sc2c1CCN(C(C)C)C2	CHOP UPR activ 70.7 (no result: CHOP inhibitor) | CHOP UPR conf 55.5
O=C(O)CC1CCC(=C(Cl)Cl)C1 (stereo not given)	CHOP UPR activ 46.5, CHOP inhibitor 79.0 | CHOP UPR conf 64.6
CN(C(=O)COC(=O)CCc1nc2ccccc2c(=O)[nH]1)C1CCS(=O)(=O)C1 (stereo not given)	none
O=C(NCc1cccc(Cl)c1)c1cccc(S(=O)(=O)N2CCCC2)c1	none (no result: CHOP inhibitor)
COc1cccc2sc(Nc3nnc(-c4cccs4)o3)nc12	CHOP UPR activ 55.3 (no result: CHOP inhibitor) | CHOP UPR conf 59.7
CC(C)Nc1nc(Nc2ccc(F)cc2)c2sccc2n1	none (no result: XBP1 UPR activ, CHOP UPR activ, CHOP inhibitor)
COc1ccc(C(=O)C(CN2CCCC2)c2ccccc2)cc1 (stereo not given)	CHOP UPR activ 65.6 | CHOP UPR conf 38.5
CCc1ccccc1NC(=S)N=Nc1c(O)n(C)c2ccc(S(=O)(=O)N3CCOCC3)cc12	CHOP UPR activ 51.5 | CHOP UPR conf 52.8
COc1ccc(OC)c(/C=C/C(=O)N2C(=O)c3cccc(N)c3C2=O)c1	CHOP UPR activ 52.5, CHOP inhibitor 89.9 | CHOP UPR conf 61.9
Fc1ccc(NC(=S)Nc2nccs2)cc1	CHOP UPR activ 75.2 | CHOP UPR conf 80.3
CC(=O)Nc1cc(-c2ccsc2)cn2c(-c3ccc(F)cc3)cnc12	none (no result: XBP1 UPR activ, CHOP UPR activ, CHOP inhibitor)
CC(NC(=O)CNC(=O)c1cccc(Cl)c1)c1ccccc1 (stereo not given)	none (no result: CHOP inhibitor)
O=C(c1ccc(Cl)cc1)C(CN1CCCC1)c1ccccc1 (stereo not given)	CHOP UPR activ 150.9 (no result: CHOP inhibitor) | CHOP UPR conf 169.7
NCc1ccccc1	none (no result: CHOP inhibitor)
Cc1ccc(C(C)C)c(OCC(=O)NC(=S)Nc2ccccc2N2CCOCC2)c1	none (no result: CHOP inhibitor)
O=c1[nH][nH]c(-c2ccccc2O)c1C(C[N+](=O)[O-])c1ccc(Br)cc1 (stereo not given)	none
COc1cccc2sc(Nc3nc(-c4ccccn4)cs3)nc12	CHOP UPR activ 624.2 (no result: CHOP inhibitor) | CHOP UPR conf 424.6
OC(c1cccnc1)c1nc(-c2ccc3c(c2)OCO3)cs1 (stereo not given)	none (no result: XBP1 UPR activ, CHOP UPR activ, CHOP inhibitor)
O=C(Nc1nc(-c2ccccn2)cs1)c1ccc(Br)s1	CHOP UPR activ 60.1 | CHOP UPR conf 42.0
COc1cc(/C=C/C(=O)N2C(=O)c3cccc(N)c3C2=O)cc(OC)c1OC	CHOP UPR activ 67.6, CHOP inhibitor 94.3 | CHOP UPR conf 53.5
CC(C)=CCc1c(O)cc2c(=O)c3ccc(O)cc3oc2c1O	none (no result: CHOP inhibitor)
CC(Oc1ccc(Cl)cc1)C(=O)Nc1ccccc1C(=O)N1CCOCC1 (stereo not given)	none (no result: CHOP inhibitor)
CCN(CC)c1ccc(/C=C2\C(=O)N(c3nnc(C)c(=O)[nH]3)N=C2C)cc1	CHOP UPR activ 221.4 | CHOP UPR conf 832.2
O=C(Nc1cc([N+](=O)[O-])ccc1F)c1ccc2c(c1)OCCO2	CHOP UPR activ 98.9 | CHOP UPR conf inactive
CC1CCC(NC(=O)C(NS(=O)(=O)c2ccc(Br)cc2)C(C)C)CC1 (stereo not given)	none (no result: XBP1 UPR activ, CHOP UPR activ, CHOP inhibitor)
O=C1C=CC(=O)N1c1cccc(-c2ccccc2)c1	CHOP UPR activ 82.2 | CHOP UPR conf inactive
CN1CCC(NC(=S)NC2CC2)CC1	CHOP UPR activ 87.5 | CHOP UPR conf inactive
Cc1ccc(N=C2C(=S)N(c3ccc(C)cc3)C(=N)N2/N=C/c2ccc(Cl)cc2)cc1	CHOP UPR activ 56.5 | CHOP UPR conf inactive
O=C(NC1CCCCC1)C1c2ccccc2OCC(=O)N1CCc1ccccc1 (stereo not given)	none (no result: Cardio protect, XBP1 UPR activ, CHOP UPR activ, CHOP inhibitor)
CC(C)(C)c1ccc(OCc2ccc(C(=O)N/N=C/c3ccc(O)c(O)c3)cc2)cc1	CHOP UPR activ 40.9 | CHOP UPR conf inactive
O=C(/C=C/c1ccc(O)c(O)c1)OCCc1ccccc1	CHOP UPR activ 52.4 | CHOP UPR conf 145.4
CCOc1ccccc1NC(=O)C(CC(C)C)NC(=O)C1CCC(C)CC1 (stereo not given)	none
CCOc1cc(/C=C/c2ccc3cccc([N+](=O)[O-])c3n2)ccc1O	none
O=C(O)C(=Cc1ccc([N+](=O)[O-])cc1)c1cccc(Cl)c1	none (no result: XBP1 UPR activ, CHOP UPR activ, CHOP inhibitor)
O=C(c1[nH]c(C(F)(F)F)nc1-c1ccccc1)N1CCN(C(=O)C2CCCO2)CC1 (stereo not given)	none (no result: XBP1 UPR activ, CHOP UPR activ, CHOP inhibitor)
Cc1cc(C)nc(Sc2ccc(C=O)cc2[N+](=O)[O-])n1	none
CCN(CC)c1ccc(/C=C2\SC(=O)N(C(C)C)C2=O)o1	CHOP UPR activ 111.7 | CHOP UPR conf inactive
CCCCNC1C(CC)C(CCC)C(C#N)(C#N)C1(C#N)C#N (stereo not given)	CHOP UPR activ 74.3 | CHOP UPR conf 33.6
CN1CCC[C@H]1CCNc1ccc2c(=O)c3ccccc3n(C)c2c1	none (no result: XBP1 UPR activ, CHOP UPR activ, CHOP inhibitor)
c1ccc(-c2noc(CSc3nnc(Cc4cccs4)n3-c3ccccc3)n2)cc1	none
CNC(=O)C(C#N)(Cc1cc(C(C)=O)ccc1OC)Cc1cc(C(C)=O)ccc1OC	none (no result: CHOP inhibitor)
Cn1c(NCCc2ccncc2)nc2cc(-c3ccccc3)sc2c1=O	none (no result: XBP1 UPR activ, CHOP UPR activ, CHOP inhibitor)
O=C(N/N=C(\c1ccccc1)c1ccccn1)c1cccc([N+](=O)[O-])c1	CHOP UPR activ 136.0 | CHOP UPR conf 319.0
CC(C)(C)c1ccc(S(=O)(=O)NCCN2CCOCC2)cc1	none (no result: XBP1 UPR activ, CHOP UPR activ, CHOP inhibitor)
COc1cccc(OCCCn2cc(/C=C3/C(=N)N4C=C(C)SC4=NC3=O)c3ccccc32)c1	none
Oc1[nH]c2ccc(Br)cc2c1N=NC(=S)N1CCOCC1	CHOP UPR activ 168.2 | CHOP UPR conf 101.9
Cc1cc(NC(=O)c2ccc(C)s2)n(-c2nc3ccccc3[nH]2)n1	none
CCc1ccc(N2C(=O)C(Cl)=C(Nc3ccc(C(=O)N4CCCC4)cc3)C2=O)cc1	CHOP UPR activ 104.3 (no result: CHOP inhibitor) | CHOP UPR conf inactive
Cc1ccc(S(=O)(=O)c2c(N)n(CCCN(C)C)c3nc4ccccc4nc23)cc1	none
COc1ccc(C(=O)C(CN2CCOCC2)c2ccccc2)cc1 (stereo not given)	CHOP UPR activ 45.7 | CHOP UPR conf 35.5
COC(=O)C1CCN(C2CN(Cc3ccc([N+](=O)[O-])cc3)S(=O)(=O)C2)CC1 (stereo not given)	none (no result: XBP1 UPR activ, CHOP UPR activ, CHOP inhibitor)
O=C(Cc1ccccc1)Nc1nccs1	none (no result: CHOP inhibitor)
CCN(CC)c1ccc2c(Cl)c(Br)c(=O)oc2c1	CHOP UPR activ 193.8, CHOP inhibitor 94.5 | CHOP UPR conf inactive
